From article PMC3428230 (ChemMedChem, 2011)
Read-outs that look alike come from different tables or passages of the source. Blank lines part the entries; values can stand above or below the compound they belong to.

Legend:
[1] = target: human GSK-3β (Homo sapiens, UniProt P49841); experiment: In vitro GSK-3β inhibition: phosphorylation of primed substrate; assay type: biochemical
[2] = Human liver microsomal stability; assay type: in vitro ADME; settings: 60 min, 1 and 10 μM
[3] = test system: C57BL/6J male mice; experiment: Prepulse inhibition of the acoustic startle response; assay type: in vivo; settings: 30 min pretreatment
Outline: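 Male C57BL/6J mice given test compound (10 or 25 mgkg−1) or vehicle i.p. in 10% DMSO, 30 min before testing. 5 min habituation to 70 dB background noise, then six startle-alone trials. Ten blocks of randomized null, 120 dB startle, prepulse (4/8/12 dB above background)+startle, and prepulse-alone trials. PPI = [1−(prepulse+startle)/startle amplitude]×100%. n=8–14 per group; repeated-measures ANOVA.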

[4] = target: CYP3A4 (Homo sapiens, UniProt P08684); experiment: Cytochrome P450 inhibition; assay type: in vitro ADME; settings: up to 10 μM of 3a
Sequence of CYP3A4 (P08684 whole entry): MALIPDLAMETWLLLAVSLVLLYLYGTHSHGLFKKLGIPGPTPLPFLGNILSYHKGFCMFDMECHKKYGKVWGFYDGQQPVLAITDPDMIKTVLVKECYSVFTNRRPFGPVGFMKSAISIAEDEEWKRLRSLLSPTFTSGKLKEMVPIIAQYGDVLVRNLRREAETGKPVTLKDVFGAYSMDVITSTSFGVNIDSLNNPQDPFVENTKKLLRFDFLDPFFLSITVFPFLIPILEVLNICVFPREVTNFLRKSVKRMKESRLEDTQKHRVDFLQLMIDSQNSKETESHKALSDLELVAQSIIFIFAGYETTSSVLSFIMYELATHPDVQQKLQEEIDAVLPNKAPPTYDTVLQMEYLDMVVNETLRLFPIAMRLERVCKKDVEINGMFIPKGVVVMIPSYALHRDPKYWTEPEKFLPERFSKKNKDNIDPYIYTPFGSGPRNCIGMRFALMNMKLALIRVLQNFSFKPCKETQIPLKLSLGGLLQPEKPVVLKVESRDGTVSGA

[5] = target: CYP2C19 (Homo sapiens, UniProt P33261); experiment: Cytochrome P450 inhibition; assay type: in vitro ADME; settings: up to 10 μM of 3a
Sequence of CYP2C19 (P33261 whole entry): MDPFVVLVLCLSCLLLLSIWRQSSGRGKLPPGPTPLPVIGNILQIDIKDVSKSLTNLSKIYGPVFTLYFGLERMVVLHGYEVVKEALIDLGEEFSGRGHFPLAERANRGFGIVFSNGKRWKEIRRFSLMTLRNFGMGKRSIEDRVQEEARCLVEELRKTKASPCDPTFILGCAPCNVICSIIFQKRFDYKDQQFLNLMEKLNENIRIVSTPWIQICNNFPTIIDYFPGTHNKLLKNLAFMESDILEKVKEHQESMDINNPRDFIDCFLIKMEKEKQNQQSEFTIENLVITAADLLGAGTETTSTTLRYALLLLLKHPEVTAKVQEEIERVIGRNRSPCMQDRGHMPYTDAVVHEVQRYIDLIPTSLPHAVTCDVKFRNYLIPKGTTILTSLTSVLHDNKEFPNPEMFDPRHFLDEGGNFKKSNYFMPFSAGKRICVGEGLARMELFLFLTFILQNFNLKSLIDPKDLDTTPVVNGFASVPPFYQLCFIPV

[6] = test system: 15 kinases; experiment: Selectivity studies against 15 kinases; assay type: biochemical; settings: 15 kinases (Supporting Information)
[7] = target: T1, CYP1A2 (Homo sapiens, UniProt P05177); experiment: Cytochrome P450 inhibition; assay type: in vitro ADME; settings: up to 10 μM of 3a
T1 sequence (P05177 1-516): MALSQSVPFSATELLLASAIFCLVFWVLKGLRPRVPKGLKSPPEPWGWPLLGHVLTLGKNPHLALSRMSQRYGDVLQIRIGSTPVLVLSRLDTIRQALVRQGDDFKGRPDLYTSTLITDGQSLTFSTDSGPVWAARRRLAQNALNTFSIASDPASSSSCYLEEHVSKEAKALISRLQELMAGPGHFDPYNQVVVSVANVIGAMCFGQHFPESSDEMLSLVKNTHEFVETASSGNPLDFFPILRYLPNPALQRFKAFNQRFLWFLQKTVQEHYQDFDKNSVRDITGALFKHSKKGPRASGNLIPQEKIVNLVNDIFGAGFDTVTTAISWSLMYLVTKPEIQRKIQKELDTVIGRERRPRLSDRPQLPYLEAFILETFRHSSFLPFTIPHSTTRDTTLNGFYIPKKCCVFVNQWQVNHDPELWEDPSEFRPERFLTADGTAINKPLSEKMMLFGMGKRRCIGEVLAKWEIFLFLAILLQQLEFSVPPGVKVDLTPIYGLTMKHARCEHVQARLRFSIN

[8] = Aqueous solubility, HPLC-based method; assay type: physicochemical
[9] = target: CYP2C9 (Homo sapiens, UniProt P11712); experiment: Cytochrome P450 inhibition; assay type: in vitro ADME; settings: up to 10 μM of 3a
Sequence of CYP2C9 (P11712 whole entry): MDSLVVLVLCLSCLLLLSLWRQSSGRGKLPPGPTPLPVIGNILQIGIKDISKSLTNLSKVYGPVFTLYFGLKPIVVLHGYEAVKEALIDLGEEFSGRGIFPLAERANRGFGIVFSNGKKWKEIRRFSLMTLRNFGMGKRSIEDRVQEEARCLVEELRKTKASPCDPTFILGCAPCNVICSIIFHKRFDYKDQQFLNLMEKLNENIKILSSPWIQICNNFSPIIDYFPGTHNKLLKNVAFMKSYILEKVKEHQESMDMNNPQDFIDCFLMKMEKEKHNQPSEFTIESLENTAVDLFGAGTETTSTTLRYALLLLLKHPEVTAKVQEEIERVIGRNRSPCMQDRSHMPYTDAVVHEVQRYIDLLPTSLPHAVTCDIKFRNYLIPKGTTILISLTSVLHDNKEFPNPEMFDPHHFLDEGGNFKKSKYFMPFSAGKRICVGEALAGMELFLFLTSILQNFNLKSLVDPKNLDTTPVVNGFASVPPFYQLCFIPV

[10] = target: T2, CYP2B6 (Homo sapiens, UniProt P20813); experiment: Cytochrome P450 inhibition; assay type: in vitro ADME; settings: up to 10 μM of 3a
T2 sequence (P20813 1-491): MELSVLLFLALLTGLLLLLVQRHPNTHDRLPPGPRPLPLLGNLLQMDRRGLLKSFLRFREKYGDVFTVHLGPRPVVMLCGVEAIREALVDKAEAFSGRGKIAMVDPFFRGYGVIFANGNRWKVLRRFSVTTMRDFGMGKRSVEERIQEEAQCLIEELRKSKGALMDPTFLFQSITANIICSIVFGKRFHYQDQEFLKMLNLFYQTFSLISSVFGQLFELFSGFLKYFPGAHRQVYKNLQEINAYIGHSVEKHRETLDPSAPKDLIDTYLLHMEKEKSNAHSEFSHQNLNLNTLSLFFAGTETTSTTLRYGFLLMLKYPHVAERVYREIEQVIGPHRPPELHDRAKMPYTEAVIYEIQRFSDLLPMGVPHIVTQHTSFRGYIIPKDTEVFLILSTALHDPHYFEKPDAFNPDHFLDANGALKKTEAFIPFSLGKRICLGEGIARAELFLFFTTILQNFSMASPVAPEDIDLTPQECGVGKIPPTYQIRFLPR

[11] = test system: C57BL/6J male mice; experiment: Amphetamine–chlordiazepoxide locomotor hyperactivity procedure; assay type: in vivo
[12] = target: CYP2D6 (Homo sapiens, UniProt P10635); experiment: Cytochrome P450 inhibition; assay type: in vitro ADME; settings: up to 10 μM of 3a
Sequence of CYP2D6 (P10635 whole entry): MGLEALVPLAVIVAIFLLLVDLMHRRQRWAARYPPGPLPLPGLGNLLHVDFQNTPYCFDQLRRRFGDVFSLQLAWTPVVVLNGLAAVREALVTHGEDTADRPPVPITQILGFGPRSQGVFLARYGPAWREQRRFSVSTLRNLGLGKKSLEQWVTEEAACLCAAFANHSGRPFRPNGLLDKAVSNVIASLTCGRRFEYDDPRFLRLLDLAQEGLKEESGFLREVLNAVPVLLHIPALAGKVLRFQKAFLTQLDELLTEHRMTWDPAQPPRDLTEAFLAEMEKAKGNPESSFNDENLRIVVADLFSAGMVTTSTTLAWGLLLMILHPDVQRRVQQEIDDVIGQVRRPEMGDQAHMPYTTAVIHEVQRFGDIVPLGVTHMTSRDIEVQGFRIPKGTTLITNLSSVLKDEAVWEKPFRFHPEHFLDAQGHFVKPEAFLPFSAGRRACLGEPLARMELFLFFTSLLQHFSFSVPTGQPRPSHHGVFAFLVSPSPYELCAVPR

[13] = test system: ClockΔ19 mutant mice; experiment: Locomotor activity in CLOCK mutant mice; assay type: in vivo; settings: 12.5 mgkg^−1 i.p. once a day for five days, 2 h recording
[14] = Mouse liver microsomal stability; assay type: in vitro ADME; settings: 60 min, 1 and 10 μM
[15] = primed substrate 20 μm, 10 μm ATP, tested at Reaction Biology Inc.

Sequence of human GSK-3β (P49841 whole entry): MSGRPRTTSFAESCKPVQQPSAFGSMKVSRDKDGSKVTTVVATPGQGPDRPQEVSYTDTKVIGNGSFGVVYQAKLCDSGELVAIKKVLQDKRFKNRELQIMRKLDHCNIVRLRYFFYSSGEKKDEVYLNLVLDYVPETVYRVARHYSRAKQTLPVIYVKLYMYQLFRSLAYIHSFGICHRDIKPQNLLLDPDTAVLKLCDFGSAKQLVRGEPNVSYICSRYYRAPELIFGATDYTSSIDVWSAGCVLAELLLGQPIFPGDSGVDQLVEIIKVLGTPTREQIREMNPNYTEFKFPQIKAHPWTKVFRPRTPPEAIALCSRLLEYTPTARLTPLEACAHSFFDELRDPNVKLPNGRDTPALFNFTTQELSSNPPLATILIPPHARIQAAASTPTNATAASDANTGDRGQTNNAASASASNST

SMILES: O=C1NC(=O)C(c2cn(C3CCN(Cc4ccncc4)CC3)c3ccccc23)=C1c1coc2ccccc12 [Compound 3j, 3-Benzofuran-3-yl-4-[1-(1-pyridin-4-ylmethyl-piperidin-4-yl)-1H-indol-3-yl]-pyrrole-2,5-dione]
- IC50 [1]: 65 ± 4 nM

SMILES: O=C1NC(=O)C(c2cn(C3CCNCC3)c3ccccc23)=C1c1coc2ccccc12 [Compound 3a, 3-Benzofuran-3-yl-4-(1-piperidin-4-yl-1H-indol-3-yl)-pyrrole-2,5-dione]
- compound remained after incubation with liver microsomes [2]: more than 83%
- prepulse inhibition (PPI) ([3]; 10 mgkg^−1 i.p.): not active
- prepulse inhibition (PPI) ([3]; 25 mgkg^−1 i.p.): enhanced PPI
- CYP3A4 inhibition [4]: ≤ 30%
- CYP2C19 inhibition [5]: ≤ 30%
- kinase selectivity [6]: reasonably selective amongst other kinases with the exception of PKA and PKC-b2
- CYP1A2 inhibition [7]: ≤ 30%
- aqueous solubility [8]: 196 mgL^−1
- CYP2C9 inhibition [9]: ≤ 30%
- CYP2B6 inhibition [10]: ≤ 30%
- activity in the Amph/CDP assay ([11]; 3 mgkg^−1 i.p., 5 min pretreatment): not active
- baseline locomotor activity ([11]; doses higher than 10 mgkg^−1): reductions in baseline locomotor activity
- CYP2D6 inhibition [12]: ≤ 30%
- IC50 [1]: 67 ± 6 nM
- locomotor hyperactivity in response to novelty (beam breaks) [13]: attenuation of the locomotor hyperactivity
- compound remained after incubation with liver microsomes [14]: more than 83%

SMILES: COc1ccc2c(C3=C(c4cn(C5CCNCC5)c5ccccc45)C(=O)NC3=O)coc2c1 [Compound 3b, 3-(6-Methoxy-benzofuran-3-yl)-4-(1-piperidin-4-yl-1H-indol-3-yl)-pyrrole-2,5-dione]
- IC50 [1]: 629 ± 32 nM

SMILES: COc1cccc2c(C3=C(c4cn(C5CCNCC5)c5ccc(F)cc45)C(=O)NC3=O)coc12 [Compound 3g, 3-(5-Fluoro-1-piperidin-4-yl-1H-indol-3-yl)-4-(7-methoxy-benzo-furan-3-yl)-pyrrole-2,5-dione]
- IC50 [1]: 28 ± 4 nM

SMILES: O=C1NC(=O)C(c2cn(C3CCNCC3)c3ccc(F)cc23)=C1c1coc2ccccc12 [Compound 3d, 3-Benzofuran-3-yl-4-(5-fluoro-1-piperidin-4-yl-1H-indol-3-yl)-pyr-role-2,5-dione]
- IC50 [1, 15]: 30 ± 4 nM

SMILES: O=C1NC(=O)C(c2cn(C3CCNCC3)c3ccc(Br)cc23)=C1c1coc2ccccc12 [3 f, 3-Benzofuran-3-yl-4-(5-bromo-1-piperidin-4-yl-1H-indol-3-yl)-pyr-role-2,5-dione]
- IC50 [1, 15]: 684 ± 17 nM

SMILES: CN1CCC(n2cc(C3=C(c4coc5ccccc45)C(=O)NC3=O)c3ccccc32)CC1 [Compound 3h, 3-Benzofuran-3-yl-4-[1-(1-methyl-piperidin-4-yl)-1H-indol-3-yl]-pyrrole-2,5-dione]
- IC50 [1]: 155 ± 2 nM

SMILES: COc1cccc2c(C3=C(c4cn(C5CCNCC5)c5ccccc45)C(=O)NC3=O)coc12 [Compound 3c, 3-(7-Methoxy-benzofuran-3-yl)-4-(1-piperidin-4-yl-1H-indol-3-yl)-pyrrole-2,5-dione]
- IC50 [1]: 134 ± 5 nM

SMILES: O=C1NC(=O)C(c2cn(C3CCNCC3)c3ccc(Cl)cc23)=C1c1coc2ccccc12 [Compound 3e, 3-Benzofuran-3-yl-4-(5-chloro-1-piperidin-4-yl-1H-indol-3-yl)-pyr-role-2,5-dione]
- IC50 [1, 15]: 272 ± 27 nM

SMILES: O=C1NC(=O)C(c2cn(C3CCN(Cc4ccccn4)CC3)c3ccccc23)=C1c1coc2ccccc12 [Compound 3i, 3-Benzofuran-3-yl-4-[1-(1-pyridin-2-ylmethyl-piperidin-4-yl)-1H-indol-3-yl]-pyrrole-2,5-dione]
- IC50 [1]: 110 ± 4 nM

Further lines, results first:

- IC50 [1]: 8 ± 2 nM
SMILES: O=C1NC(=O)C(c2cn(C3CCN(C(=O)c4cccnc4)CC3)c3ccccc23)=C1c1coc2ccccc12 [Compound 3m, 3-Benzofuran-3-yl-4-{1-[1-(pyridine-3-carbonyl)-piperidin-4-yl]-1H-indol-3-yl}-pyrrole-2,5-dione]

- IC50 [1]: 10 ± 2 nM
SMILES: O=C1NC(=O)C(c2cn(C3CCN(C(=O)N4CCOCC4)CC3)c3ccccc23)=C1c1coc2ccccc12 [Compound 3k, 3-Benzofuran-3-yl-4-{1-[1-(morpholine-4-carbonyl)-piperidin-4-yl]-1H-indol-3-yl}-pyrrole-2,5-dione]

- IC50 [1]: 4 ± 1 nM
SMILES: O=C1NC(=O)C(c2cn(C3CCN(C(=O)c4cnccn4)CC3)c3ccccc23)=C1c1coc2ccccc12 [Compound 3o, 3-Benzofuran-3-yl-4-{1-[1-(pyrazine-2-carbonyl)-piperidin-4-yl]-1H-indol-3-yl}-pyrrole-2,5-dione]

- IC50 [1]: 6 ± 1 nM
SMILES: O=C1NC(=O)C(c2cn(C3CCN(C(=O)c4ccccn4)CC3)c3ccccc23)=C1c1coc2ccccc12 [Compound 3l, 3-Benzofuran-3-yl-4-{1-[1-(pyridine-2-carbonyl)-piperidin-4-yl]-1H-indol-3-yl}-pyrrole-2,5-dione]

- IC50 [1]: 55 ± 2 nM
SMILES: NCC(=O)N1CCC(n2cc(C3=C(c4coc5ccccc45)C(=O)NC3=O)c3ccccc32)CC1 [Compound 3p, 3-{1-[1-(2-Amino-acetyl)-piperidin-4-yl]-1H-indol-3-yl}-4-benzofuran-3-yl-pyrrole-2,5-dione]

- IC50 [1]: 25 ± 2 nM
SMILES: Cc1nonc1C(=O)N1CCC(n2cc(C3=C(c4coc5ccccc45)C(=O)NC3=O)c3ccccc32)CC1 [Compound 3q, 3-Benzofuran-3-yl-4-{1-[1-(4-methyl-furazan-3-carbonyl)-piperidin-4-yl]-1H-indol-3-yl}-pyrrole-2,5-dione]

- IC50 [1]: 4 ± 1 nM
SMILES: O=C1NC(=O)C(c2cn(C3CCN(C(=O)c4ccncc4)CC3)c3ccccc23)=C1c1coc2ccccc12 [Compound 3n, 3-Benzofuran-3-yl-4-{1-[1-(pyridine-4-carbonyl)-piperidin-4-yl]-1H-indol-3-yl}-pyrrole-2,5-dione]
